ChEMBL document CHEMBL4007449, “Novel multi-substituted benzyl acridone derivatives as survivin inhibitors for hepatocellular carcinoma treatment” (Eur J Med Chem, 2017)
Active and inactive are the calls of the source. The calls are words filed in the database; no cut-off is given here.

What was measured:
[1] = test system: HepG2; assay: Antiproliferative activity against human HepG2 cells after 48 hrs by MTT assay; assay type: functional, cell-based; details: HepG2, 48 h
Procedure, shortened: (§1)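 Cells grown in DMEM with 10% FBS at 37 °C, 5% CO2; seeded at 6 × 10^3 cells/well, allowed to attach 12 h, then exposed to compound at final 50, 25, 10, 1 and 0.1 µM for 48 h. MTT (5 mg/mL) added for 4 h, formazan dissolved in DMSO, absorbance read at 490 nm; IC50 taken from the resulting curve.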

[2] = test system: MCF7; assay: Antiproliferative activity against human MCF7 cells after 48 hrs by MTT assay; assay type: functional, cell-based; details: MCF7, 48 h; procedure, shortened: as §1
[3] = biological target: Baculoviral IAP repeat-containing protein 5 (Homo sapiens) (UniProt O15392); assay: Binding affinity to survivin (unknown origin) up to 1.8 uM after 20 mins by spectrofluorimetric titration method
[4] = Antiproliferative activity against human QGY7701 cells after 48 hrs by MTT assay; assay type: cell-based; details: QGY7701, 48 h; procedure, shortened: as §1
[5] = test system: HepG2; assay: Downregulation of survivin expression in human HepG2 cells after 24 hrs by Western blot method; assay type: functional, cell-based
Procedure, shortened: (§2)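 HepG2 cells in 6 cm dishes exposed to a range of concentrations (1–10 µM) for 24 h. Lysate protein measured by BCA, run on 12% SDS-PAGE and transferred to PVDF. Membrane blocked in 5% milk for 1 h, primary antibody overnight at 4 °C, bands imaged after antibody hybridisation.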

[6] = test system: HepG2; assay: Upregulation of cleaved caspase-7 expression in human HepG2 cells at 10 uM after 24 hrs by Western blot method; assay type: functional, cell-based; procedure, shortened: as §2
[7] = test system: HepG2; assay: Downregulation of Bcl2 expression in human HepG2 cells at 10 uM after 24 hrs by Western blot method; assay type: functional, cell-based; procedure, shortened: as §2
[8] = biological target: T1, DNA topoisomerase 1 (Homo sapiens) (UniProt P11387); assay: Inhibition of recombinant human topoisomerase-1-mediated relaxation of pBR322 DNA substrate after 30 mins agarose gel electrophoresis method
T1 sequence (whole entry): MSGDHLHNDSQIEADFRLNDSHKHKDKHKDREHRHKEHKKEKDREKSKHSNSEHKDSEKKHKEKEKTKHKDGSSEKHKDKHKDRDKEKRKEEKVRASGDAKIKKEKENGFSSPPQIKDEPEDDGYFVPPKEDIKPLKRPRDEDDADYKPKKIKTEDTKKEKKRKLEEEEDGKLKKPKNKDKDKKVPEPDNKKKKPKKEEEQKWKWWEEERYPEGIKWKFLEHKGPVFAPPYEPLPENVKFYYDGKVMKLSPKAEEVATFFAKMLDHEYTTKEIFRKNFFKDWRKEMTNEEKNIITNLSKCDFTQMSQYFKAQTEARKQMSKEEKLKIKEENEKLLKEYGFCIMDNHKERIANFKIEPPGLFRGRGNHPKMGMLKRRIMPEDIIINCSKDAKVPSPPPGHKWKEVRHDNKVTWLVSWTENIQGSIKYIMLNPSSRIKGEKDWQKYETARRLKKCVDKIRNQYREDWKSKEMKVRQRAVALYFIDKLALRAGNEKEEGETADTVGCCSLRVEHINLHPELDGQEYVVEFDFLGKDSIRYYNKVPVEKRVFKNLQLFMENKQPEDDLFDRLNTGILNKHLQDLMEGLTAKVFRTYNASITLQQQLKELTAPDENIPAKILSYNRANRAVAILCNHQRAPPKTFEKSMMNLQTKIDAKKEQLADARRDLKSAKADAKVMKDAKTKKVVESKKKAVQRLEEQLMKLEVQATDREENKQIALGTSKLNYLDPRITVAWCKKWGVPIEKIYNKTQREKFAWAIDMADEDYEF

[9] = test system: HepG2; assay: Upregulation of cleaved PARP expression in human HepG2 cells up to 10 uM after 24 hrs by Western blot method; assay type: functional, cell-based; procedure, shortened: as §2
[10] = species: Bos taurus; assay: Binding affinity to calf thymus DNA at 40 uM after 5 mins by UV absorbance spectrophotometric method; details: in the assay text read “fluorescence spectroscopic method” for “UV absorbance spectrophotometric method”
Procedure, shortened: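 Fluorescence emission titration on a spectrofluorometer in 5 mM Tris, 50 mM NaCl, pH 7.2. Compound fixed at 40 µM final; ct DNA added at 0, 8, 16, 24, 32, 40, 60, 80 and 120 µM final. DNA concentration set by UV using ε260 = 6600 M-1 cm-1. Excitation 280 nm; 5 min incubation before reading.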

[11] = biological target: Baculoviral IAP repeat-containing protein 5 (Homo sapiens) (UniProt O15392); assay: Binding affinity to survivin (unknown origin) after 20 mins by spectrofluorimetric titration method
Procedure, shortened: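 Intrinsic fluorescence titration of purified survivin (0.3 µM) in 10 mM PBS, pH 7.4, at 37 °C. Compound added to final 0–1.6 µM; 20 min incubation before recording emission spectra with excitation at 280 nm. Spectra compared with and without survivin.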

[12] = species: Homo sapiens; assay: Inhibition of recombinant human topoisomerase-2-mediated decatenation at 50 uM using kinetoplast DNA as substrate after 30 mins agarose gel electrophoresis method relative to control
Procedure, shortened: (§3)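 Human Topo II decatenation run by a contract laboratory. Compound or 50% DMSO combined with reaction mix and diluted enzyme, incubated 35 ± 2 °C for 30 min, then stop buffer added. Products separated on 1% agarose, stained 10 min with 2.3 µg/ml ethidium bromide, destained 20 min, bands quantified densitometrically. Doxorubicin at 1 and 10 µM as positive controls, no-compound negative control; run in duplicate.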

[13] = species: Homo sapiens; assay: Inhibition of recombinant human topoisomerase-2-mediated decatenation at 10 uM using kinetoplast DNA as substrate after 30 mins agarose gel electrophoresis method relative to control; procedure, shortened: as §3
[14] = test system: Mus musculus; assay: Toxicity in nude mouse ectopically xenografted with human HepG2 cells assessed as spleen weight index at 25 mg/kg, ip administered once in 2 days measured after 30 days (reference value: 0.002 to 0.0106); assay type: organism-based; details: in vivo, 720 h
[15] = test system: Mus musculus; assay: Toxicity in nude mouse ectopically xenografted with human HepG2 cells assessed as liver weight at 25 mg/kg, ip administered once in 2 days measured after 30 days (reference value: 0.069 to 0.434 g); assay type: organism-based; details: in vivo, 720 h
[16] = test system: Mus musculus; assay: Toxicity in nude mouse ectopically xenografted with human HepG2 cells assessed as liver weight index at 25 mg/kg, ip administered once in 2 days measured after 30 days (reference value: 0.0009 to 0.0187); assay type: organism-based; details: in vivo, 720 h
[17] = test system: HepG2; assay: Antitumor activity against human HepG2 cells ectopically xenografted in nude mouse assessed as tumor growth inhibition at 25 mg/kg, ip administered once in 2 days measured after 30 days relative to control; assay type: functional; details: read-out: TGI
[18] = test system: Mus musculus; assay: Toxicity in nude mouse ectopically xenografted with human HepG2 cells assessed as body weight loss at 25 mg/kg, ip administered once in 2 days measured after 10 days relative to control; assay type: organism-based; details: in vivo, 240 h
[19] = test system: Mus musculus; assay: Toxicity in nude mouse ectopically xenografted with human HepG2 cells assessed as spleen weight at 25 mg/kg, ip administered once in 2 days measured after 30 days (reference value: 0.071 to 0.248 g); assay type: organism-based; details: in vivo, 720 h

Chain of Baculoviral IAP repeat-containing protein 5 (Homo sapiens) (O15392 whole entry): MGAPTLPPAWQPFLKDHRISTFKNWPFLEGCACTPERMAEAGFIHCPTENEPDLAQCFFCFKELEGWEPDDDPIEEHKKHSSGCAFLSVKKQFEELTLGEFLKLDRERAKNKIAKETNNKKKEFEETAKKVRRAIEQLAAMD

| Compound | IC50 [1] | IC50 [2] | further results |
| --- | --- | --- | --- |
| COCCNC(=O)c1ccc(NCc2ccccc2)c2c(=O)c3cccc(C)c3[nH]c12 | 17.2 µM | > 50 µM |  |
| COCCN1C(C)=[N+](Cc2cnccn2)C2Cc3ccccc3CC21 (centres undefined) | 15.3 µM | 4.13 µM | Activity [3]: inactive |
| Cc1cccc2c(=O)c3c(Cl)ccc(C(=O)NCCN(C)C)c3[nH]c12 | > 50 µM | > 50 µM |  |
| COc1ccc(CNc2ccc(C(=O)NCCN(C)C)c3[nH]c4c(C)cccc4c(=O)c23)cc1 | 2.11 µM | 6.84 µM | IC50 [4]: 6.91 µM |
| COCCNC(=O)c1ccc(NCc2cc(OC)c(OC)c(OC)c2)c2c(=O)c3cccc(C)c3[nH]c12 | > 50 µM | > 50 µM |  |
| COc1cccc2c(=O)c3c(NCc4ccccc4)ccc(C(=O)NCCN(C)C)c3[nH]c12 | 5.5 µM | 13.7 µM |  |
| CN(C)CCNC(=O)c1ccc(N(C)C)c2c(=O)c3cccc([N+](=O)[O-])c3[nH]c12 | 28.6 µM | 3.54 µM |  |
| COCCNC(=O)c1ccc(NCc2cccc(OC)c2)c2c(=O)c3cccc(C)c3[nH]c12 | > 50 µM | > 50 µM |  |
| COc1ccc(CNc2ccc(C(=O)NCCCN(C)C)c3[nH]c4c(C)cccc4c(=O)c23)cc1 | 5.94 µM | 4.12 µM |  |
| CCc1ccc(CNc2ccc(C(=O)NCCCN(C)C)c3[nH]c4c([N+](=O)[O-])cccc4c(=O)c23)cc1 | 5.78 µM | 4.69 µM |  |
| CN(C)CCCNC(=O)c1ccc(NCc2ccccc2)c2c(=O)c3cccc([N+](=O)[O-])c3[nH]c12 | 2.43 µM | 2.92 µM | IC50 [4]: 3.97 µM |
| COc1cc(CNc2ccc(C(=O)NCCN(C)C)c3[nH]c4c(C)cccc4c(=O)c23)cc(OC)c1OC | 4.96 µM | 5.06 µM |  |
| COc1ccc(CNc2ccc(C(=O)NCCN(C)C)c3[nH]c4c(Cl)cc(Cl)cc4c(=O)c23)cc1 | 17.5 µM | 17.5 µM |  |
| COc1cccc(CNc2ccc(C(=O)NCCN(C)C)c3[nH]c4c([N+](=O)[O-])cccc4c(=O)c23)c1 | 8.61 µM | 5.09 µM |  |
| COc1ccc(CNc2ccc(C(=O)NCCCN(C)C)c3[nH]c4c(N)cccc4c(=O)c23)cc1 | 5.68 µM | 13.4 µM |  |
| COc1ccc(CNc2ccc(C(=O)NCCCN(C)C)c3[nH]c4c(OC)cccc4c(=O)c23)cc1 | 10.8 µM | 9.97 µM |  |
| COCCNC(=O)c1ccc(NCc2ccc(OC)cc2)c2c(=O)c3cccc(C)c3[nH]c12 | > 50 µM | > 50 µM |  |

| Compound | IC50 [1] | IC50 [2] | further results |
| --- | --- | --- | --- |
| COc1ccc(CNc2ccc(C(=O)NCCCN(C)C)c3[nH]c4c([N+](=O)[O-])cccc4c(=O)c23)cc1 |  |  | Activity [5]: Dose-dependent effect; Activity [6]: Active; Activity [7]: Active; inhibition [8]: inactive; Activity [9]: Active; Activity [10]: inactive; Activity [11]: Dose-dependent effect; inhibition [12]: 10.9% |
| COc1cccc2c1C(=O)c1c(O)c3c(c(O)c1C2=O)C[C@@](O)(C(=O)CO)C[C@@H]3O[C@H]1C[C@H](N)[C@H](O)[C@H](C)O1 |  |  | inhibition [13]: 74.4% |
| O=c1[nH]cc(F)c(=O)[nH]1 [FLUOROURACIL] |  |  | Activity index [14]: 0.005 to 0.0144; Activity [15]: 0.062 to 0.419 g; Activity index [16]: 0.0034 to 0.0231; inhibition in vivo at 25 mg/kg [17]: 64%; Activity [18]: 30%; Activity [19]: 0.091 to 0.26 g |
| Cc1cccc2c(=O)c3c(NCc4ccccc4)ccc(C(=O)NCCN(C)C)c3[nH]c12 | 7.99 µM | 5.48 µM |  |
| COc1ccc(CNc2ccc(C(=O)NCCN(C)C)c3[nH]c4c(OC)cccc4c(=O)c23)cc1 | 5.15 µM | 6.13 µM |  |
| CN(C)CCNC(=O)c1ccc(Cl)c2c(=O)c3cccc([N+](=O)[O-])c3[nH]c12 | 14.5 µM | 2.28 µM |  |
| COc1cc(CNc2ccc(C(=O)NCCN(C)C)c3[nH]c4c(OC)cccc4c(=O)c23)cc(OC)c1OC | > 50 µM | > 50 µM |  |
| COc1cccc2c(=O)c3c(Cl)ccc(C(=O)NCCN(C)C)c3[nH]c12 | 24.7 µM | 18.5 µM |  |
| COc1ccc(CNc2ccc(C(=O)NCCN(C)C)c3[nH]c4c([N+](=O)[O-])cccc4c(=O)c23)cc1 | 4.5 µM | 1.05 µM |  |
| CN(C)CCCNC(=O)c1ccc(N(C)C)c2c(=O)c3cccc([N+](=O)[O-])c3[nH]c12 | 36.8 µM | 9.29 µM |  |
| COc1cccc2c(=O)c3c(NN)ccc(C(=O)NCCCN(C)C)c3[nH]c12 | 12.3 µM | 14.8 µM |  |
| Cc1cccc2c(=O)c3c(NN)ccc(C(=O)NCCN(C)C)c3[nH]c12 | 8.85 µM | 13 µM |  |
| COc1cccc(CNc2ccc(C(=O)NCCN(C)C)c3[nH]c4c(C)cccc4c(=O)c23)c1 | 2.82 µM | 3.65 µM | IC50 [4]: 3.12 µM |
| COCCNC(=O)c1ccc(NCc2ccc(C(F)(F)F)cc2)c2c(=O)c3cccc(C)c3[nH]c12 | > 50 µM | > 50 µM |  |
| CN(C)CCNC(=O)c1ccc(NCc2ccccc2)c2c(=O)c3cccc([N+](=O)[O-])c3[nH]c12 | 9.59 µM | 5.61 µM |  |
| COc1cc(CNc2ccc(C(=O)NCCN(C)C)c3[nH]c4c([N+](=O)[O-])cccc4c(=O)c23)cc(OC)c1OC | 7 µM | 5.73 µM |  |
